In one assay the target is Glutamate receptor 2 (Homo sapiens, UniProt P42262). Put plainly: Positive allosteric modulation of GluA2 (Q) flop isoform (unknown origin) expressed in HEK293 cells assessed as potentiation of glutamate-evoked calcium flux by fluo-4/AM dye-based fluorescence assay. The class given is cell-based. In general terms: Calcium assays in cells follow changes in intracellular calcium, usually with a dye or a luminescent sensor.

The species named for assay [1] is Rattus norvegicus. Put plainly: Induction of dimerization of rat N-terminal His-tagged GluA2-LBD-N775S mutant expressed in Escherichia coli Origami B (DE3) assessed as intrinsic binding constant by small-angle X-ray scattering method. An outline of the steps:
(§1)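 1 μL modulator in DMSO was added to 29 μL protein. Samples were held at 4 °C and read on the CHESS G1 beamline, three replicates averaged, with buffer subtraction.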

The species entered for assay [2] is Rattus norvegicus. Put plainly: Induction of dimerization of rat N-terminal His-tagged GluA2-LBD-N775S mutant expressed in Escherichia coli Origami B (DE3) assessed as dimerization constant by small-angle X-ray scattering method. The essentials: as §1
The species named for assay [3] is Rattus norvegicus. Put plainly: Induction of dimerization of rat N-terminal His-tagged/15N-labeled GluA2-LBD-N775S mutant expressed in Escherichia coli Origami B (DE3) at 90 uM by NMR spectroscopy.

The source made the active and inactive calls. The rule behind the calls is not given here.

Glutamate receptor 2, sequence (P42262 whole entry, canonical isoform): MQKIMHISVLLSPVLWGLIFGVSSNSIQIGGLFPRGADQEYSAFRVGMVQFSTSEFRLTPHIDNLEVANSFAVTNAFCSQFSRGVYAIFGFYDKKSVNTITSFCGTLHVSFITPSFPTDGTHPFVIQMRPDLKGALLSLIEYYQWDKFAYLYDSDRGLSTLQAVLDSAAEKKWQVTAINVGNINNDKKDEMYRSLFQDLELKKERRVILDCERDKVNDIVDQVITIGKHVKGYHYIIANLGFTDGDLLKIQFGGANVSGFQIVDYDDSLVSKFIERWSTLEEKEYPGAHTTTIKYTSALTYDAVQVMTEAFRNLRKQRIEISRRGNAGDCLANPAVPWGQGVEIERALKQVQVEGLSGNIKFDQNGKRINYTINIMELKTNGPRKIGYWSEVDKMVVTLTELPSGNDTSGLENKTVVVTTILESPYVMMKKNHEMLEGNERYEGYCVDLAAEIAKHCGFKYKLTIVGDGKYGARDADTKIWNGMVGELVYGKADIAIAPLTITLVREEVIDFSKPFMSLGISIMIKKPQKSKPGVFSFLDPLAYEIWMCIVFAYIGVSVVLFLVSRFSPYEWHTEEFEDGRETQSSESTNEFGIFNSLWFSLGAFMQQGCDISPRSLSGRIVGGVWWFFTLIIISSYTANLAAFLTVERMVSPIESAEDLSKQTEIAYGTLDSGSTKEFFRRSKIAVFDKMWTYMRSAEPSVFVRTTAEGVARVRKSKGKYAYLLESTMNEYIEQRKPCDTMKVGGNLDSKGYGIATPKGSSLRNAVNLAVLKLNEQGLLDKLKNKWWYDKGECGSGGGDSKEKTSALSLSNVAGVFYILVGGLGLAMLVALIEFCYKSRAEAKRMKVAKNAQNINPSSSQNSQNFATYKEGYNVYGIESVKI

Turning to `CC1N(C)c2ccc(Cl)cc2S(=O)(=O)N1C` (stereo not drawn), on Glutamate receptor 2 (read-out: EC50), the EC50 amounted to 18700 nM. Same read-out and setting: for `Cc1ccc(Oc2ccc3c(c2)S(=O)(=O)NCN3C2CC2)cc1` the value was 3190 nM. In the case of `O=S1(=O)NCN(CCF)c2ccc(Cl)cc21`, the K in the assay filed under Rattus norvegicus [1] is 2 ×10⁻⁶ M. Besides, on Glutamate receptor 2 (read-out: EC50), the EC50 stood at 20400 nM. Consider `Cc1ccccc1Oc1ccc2c(c1)S(=O)(=O)NCN2C`, for which the EC50 on Glutamate receptor 2 (read-out: pEC50 (converted)) was above 10000 nM. For `CN1CNS(=O)(=O)c2cc(Oc3ccccc3)ccc21`, the EC50 on Glutamate receptor 2 (read-out: EC50) turned out to be 7620 nM. On the same count and under the same terms, for `Cc1cccc(Oc2ccc3c(c2)S(=O)(=O)NCN3C)c1` the value was 390 nM; for `O=S1(=O)NCN(C2CC2)c2ccc(Oc3ccccc3)cc21`, 710 nM.

Turning to `COc1cccc(Oc2ccc3c(c2)S(=O)(=O)NCN3C)c1`, the EC50 at Glutamate receptor 2 (read-out: EC50) was found to be 370 nM. Still for that read-out and setting: for `COc1ccc(Oc2ccc3c(c2)S(=O)(=O)NCN3C)cc1` the value was 5900 nM. The same measure, in the same setting: for `N#Cc1cccc(Oc2ccc3c(c2)S(=O)(=O)NCN3C2CC2)c1` the value was 450 nM. In the case of `COc1ccccc1Oc1ccc2c(c1)S(=O)(=O)NCN2C1CC1`, at Glutamate receptor 2 (read-out: EC50), the EC50 was found to be 15600 nM. Take `COc1cccc(Oc2ccc3c(c2)S(=O)(=O)NCN3C2CC2)c1`: the K in the assay listed under Rattus norvegicus [1] was 5 ×10⁻¹¹ M; in the assay filed under Rattus norvegicus [2] it was 32 mM. Besides, the EC50 at Glutamate receptor 2 (read-out: EC50) stood at 2 nM. For the same molecule, in the assay filed under Rattus norvegicus [3], the result was Active. For `COc1ccc(Oc2ccc3c(c2)S(=O)(=O)NCN3C2CC2)cc1`, at Glutamate receptor 2 (read-out: EC50), the EC50 came to 1820 nM. For `Cc1ccccc1Oc1ccc2c(c1)S(=O)(=O)NCN2C1CC1`, the EC50 at Glutamate receptor 2 (read-out: EC50) was determined as 15600 nM. Regarding `O=S1(=O)NCN(C2CC2)c2ccc(F)cc21`, the K in the assay listed under Rattus norvegicus [1] is 9 ×10⁻⁷ M. For the same molecule, the EC50 at Glutamate receptor 2 (read-out: EC50) came out at 810 nM. Consider `Cc1ccc(Oc2ccc3c(c2)S(=O)(=O)NCN3C)cc1`, for which, on Glutamate receptor 2 (read-out: EC50), the EC50 was determined as 950 nM. On the same count and under the same terms, for `COc1ccccc1Oc1ccc2c(c1)S(=O)(=O)NCN2C` the value was above 10000 nM; for `Cc1cccc(Oc2ccc3c(c2)S(=O)(=O)NCN3C2CC2)c1`, 50 nM.

The record behind these values is ChEMBL document CHEMBL4028918, “7-Phenoxy-Substituted 3,4-Dihydro-2H-1,2,4-benzothiadiazine 1,1-Dioxides as Positive Allosteric Modulators of α-Amino-3-hydroxy-5-methyl-4-isoxazolepropionic Acid (AMPA) Receptors with Nanomolar Potency” (J Med Chem, 2018).
